From ChEMBL document CHEMBL1765024, “Fluorescent cyclin-dependent kinase inhibitors block the proliferation of human breast cancer cells” (Bioorg Med Chem, 2011)
Activity calls are given as the source filed them. The calls are words filed in the database; no cut-off is given here.

Assays:
[1] = system: MDA-MB-231; test: Induction of apoptosis in human MDA-MB-231 cells assessed as reduction of cdc2 phosphorylation at T161 catalytic site at 10 uM after 24 hrs by Western blot analysis; assay type: functional, cell-based
How it was run: (§1)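 MDA-MB-231 cells were treated with 10 µM compound for 1, 3, 6, 12 and 24 h and lysed. Equal protein was resolved by 10% SDS–PAGE and immunoblotted for phospho-cdc2 (T161, Y15), cdc2 and cyclin B, with actin as loading standard and ECL detection.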

[2] = system: MDA-MB-231; test: Induction of apoptosis in human MDA-MB-231 cells assessed as reduction of cdc2 phosphorylation at Y15 regulatory site at 10 uM after 24 hrs by Western blot analysis; assay type: functional, cell-based; how it was run: as §1
[3] = system: MCF7; test: Antiproliferative activity against human MCF7 cells expressing estrogen receptor at 100 uM after 48 hrs by WST-1 assay; assay type: functional, cell-based
How it was run: (§2)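 Cells seeded at 3000/well in DMEM with 10% FBS and left 24 h, then given compound from DMSO stock diluted in medium at 100 µM. Survival read by WST-1 48 h after addition: 2–3 h incubation, absorbance at 450 nm with 630 nm reference; triplicate experiments.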

[4] = system: MCF7; test: Antiproliferative activity against human MCF7 cells expressing estrogen receptor after 48 hrs by WST-1 assay; assay type: functional, cell-based; settings: MCF7, 48 h
How it was run: (§3)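 Cells seeded at 3000/well in DMEM with 10% FBS and left 24 h. Compounds in DMSO were serially diluted in medium (1–100 µM) and added in triplicate. WST-1 was read 48 h after addition: 2–3 h incubation, absorbance at 450 nm with 630 nm reference. IC50 interpolated from log concentration versus fraction surviving; mean (SEM) of triplicate experiments.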

[5] = system: MDA-MB-231; test: Antiproliferative activity against estrogen receptor-deficient human MDA-MB-231 cells at 100 uM after 48 hrs by WST-1 assay; assay type: functional, cell-based; how it was run: as §2
[6] = system: MDA-MB-231; test: Antiproliferative activity against estrogen receptor-deficient human MDA-MB-231 cells after 48 hrs by WST-1 assay; assay type: functional, cell-based; settings: MDA-MB-231, 48 h; how it was run: as §3
[7] = target: CDK9/cyclin T1 (Homo sapiens) (UniProt O60563+P50750); test: Inhibition of at human CDK9/cyclin T1 at 0.1 uM after 40 mins relative to control; assay type: protein-complex assay
How it was run: (§4)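 Radiometric screen at 100 nM compound against purified human CDK/cyclin (5–10 mU). Incubation 40 min at room temperature, stopped with phosphoric acid. Read by filtermat scintillation. Activity expressed as % of control, N = 2.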

[8] = target: Cyclin-dependent kinase 7/ cyclin H (Homo sapiens) (UniProt P51946+P50613); test: Inhibition of human CDK7/cyclinH/MAT1 at 0.1 uM after 40 mins relative to control; assay type: protein-complex assay; how it was run: as §4
[9] = target: CDK3/cyclin E (Homo sapiens) (UniProt P24864+O96020+Q00526); test: Inhibition of human CDK3/cyclin E at 0.1 uM after 40 mins relative to control; assay type: protein-complex assay; how it was run: as §4
[10] = target: T1, Cyclin-dependent kinase 5/CDK5 activator 1 (Homo sapiens) (UniProt Q00535+Q15078); settings: at 0.1 µM
[11] = target: T1, Cyclin-dependent kinase 5/CDK5 activator 1 (Homo sapiens); settings: at 0.1 µM; remark: listed apart in the source
[12] = target: Cyclin-dependent kinase 1/cyclin B1 (Homo sapiens) (UniProt P06493+P14635); settings: at 0.1 µM
[13] = system: MDA-MB-231; test: Induction of apoptosis in human MDA-MB-231 cells assessed as decrease in Bcl2 protein level at 10 uM after 48 hrs by Western blotting; assay type: functional, cell-based
How it was run: (§5)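 MDA-MB-231 cells were treated with vehicle or 10 µM compound for 48 h (and 72 h). Lysates were cleared and protein measured by BCA. Equal protein was run on 10% SDS–PAGE and transferred to PVDF, blocked in 5% milk overnight, and probed 2 h with anti-Bcl-2, Bax or PARP. HRP secondary was applied for 1 h, with ECL detection.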

[14] = system: MDA-MB-231; test: Induction of apoptosis in human MDA-MB-231 cells assessed as increase in Bax protein level at 10 uM after 48 hrs by Western blotting; assay type: functional, cell-based; how it was run: as §5
[15] = system: MDA-MB-231; test: Induction of apoptosis in human MDA-MB-231 cells assessed as decrease in caspase 3 protein level at 10 uM after 48 hrs by Western blotting; assay type: functional, cell-based
[16] = system: MDA-MB-231; test: Induction of apoptosis in human MDA-MB-231 cells assessed as decrease in caspase 7 protein level at 10 uM after 48 hrs by Western blotting; assay type: functional, cell-based
[17] = system: MDA-MB-231; test: Induction of apoptosis in human MDA-MB-231 cells assessed as induction of PARP cleavage at 10 uM after 48 hrs by Western blotting; assay type: functional, cell-based; how it was run: as §5
[18] = system: MCF7; test: Induction of apoptosis in human MCF7 cells assessed as viable cells at 10 uM after 24 hrs using annexinV-propidium iodide staining by flow cytometry (reference value: 70.32%); assay type: functional; settings: MCF7, 24 h, read-out: Activity
[19] = system: MCF7; test: Induction of apoptosis in human MCF7 cells assessed as early apoptotic cells at 10 uM after 24 hrs using annexinV-propidium iodide staining by flow cytometry (reference value: 4.24%); assay type: functional
[20] = system: MCF7; test: Induction of apoptosis in human MCF7 cells assessed as late apoptotic cells at 10 uM after 24 hrs using annexinV-propidium iodide staining by flow cytometry (reference value: 13.35%); assay type: functional
[21] = system: MCF7; test: Induction of apoptosis in human MCF7 cells assessed as necrotic cells at 10 uM after 24 hrs using annexinV-propidium iodide staining by flow cytometry (reference value: 12.09%); assay type: functional
[22] = system: MDA-MB-231; test: Cell cycle arrest in human MDA-MB-231 cells assessed as accumulation at G2/M phase at 5 to 10 uM after 16 to 40 hrs using propidium iodide staining by flow cytometry; assay type: functional, cell-based
How it was run: (§6)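 Asynchronous cells were treated with 5 or 10 µM compound or DMSO for 24 h (also 16 and 40 h). They were trypsinized, washed in PBS and fixed/permeabilized in 70% ethanol. Staining was with RNase and propidium iodide for 30 min in the dark at room temperature, followed by flow cytometry. Phase percentages are given minus DMSO control; mean of triplicates.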

[23] = system: MDA-MB-231; test: Induction of apoptosis in human MDA-MB-231 cells assessed as aberrant gross morphological changes at 10 uM after 48 hrs using propidium iodide staining by confocal microscopic analysis; assay type: functional, cell-based
[24] = system: MDA-MB-231; test: Induction of apoptosis in human MDA-MB-231 cells assessed as decrease in cell number at 10 uM after 48 hrs using propidium iodide staining by confocal microscopic analysis; assay type: functional, cell-based
[25] = system: MDA-MB-231; test: Cell cycle arrest in human MDA-MB-231 cells assessed as accumulation at G2/M phase at 5 to 10 uM after 24 hrs using propidium iodide staining by flow cytometry; assay type: functional, cell-based; how it was run: as §6
[26] = system: MCF7; test: Cell cycle arrest in human MCF7 cells assessed as accumulation at G2/M phase at 5 to 10 uM after 24 hrs using propidium iodide staining by flow cytometry; assay type: functional, cell-based; how it was run: as §6
[27] = system: MDA-MB-231; test: Cell cycle arrest in human MDA-MB-231 cells assessed as accumulation at sup G1 phase at 5 to 10 uM after 24 hrs using propidium iodide staining by flow cytometry; assay type: functional, cell-based; how it was run: as §6
[28] = system: MCF7; test: Cell cycle arrest in human MCF7 cells assessed as accumulation at sub G1 phase at 5 to 10 uM after 24 hrs using propidium iodide staining by flow cytometry; assay type: functional, cell-based; how it was run: as §6
[29] = system: MCF7; test: Cell cycle arrest in human MCF7 cells assessed as accumulation at G2/M phase at 5 to 10 uM after 16 to 40 hrs using propidium iodide staining by flow cytometry; assay type: functional, cell-based; how it was run: as §6
[30] = system: MCF7; test: Induction of apoptosis in human MCF7 cells assessed as aberrant gross morphological changes at 10 uM after 48 hrs using propidium iodide staining by confocal microscopic analysis; assay type: functional, cell-based
[31] = system: MCF7; test: Induction of apoptosis in human MCF7 cells assessed as decrease in cell number at 10 uM after 48 hrs using propidium iodide staining by confocal microscopic analysis; assay type: functional, cell-based
[32] = Antiproliferative activity against human CL 10.3 cells expressing p-glycoprotein after 72 hrs by WST-1 assay; assay type: functional, cell-based
How it was run: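 MCF-7 and its P-glycoprotein-overexpressing MDR subline CL 10.3 were grown in DMEM with 10% heat-inactivated FBS. Compounds in DMSO were serially diluted in medium and given to cells for 72 h. Read-out was WST-1 reduction (450 nm, 630 nm reference). IC50 interpolated from log concentration versus fraction surviving; mean (SEM) of triplicates. Ratio is CL 10.3 IC50 over MCF-7 IC50.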

[33] = system: MDA-MB-231; test: Induction of apoptosis in human MDA-MB-231 cells assessed as decrease in Bcl2 protein level at 40 uM after 48 hrs by Western blotting; assay type: functional, cell-based
How it was run: (§7)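 Cells treated with vehicle or compound, then lysed in NP-40/Triton X-100 buffer with protease and phosphatase inhibitors. Lysate protein measured by BCA, and equal protein run on 10% SDS–PAGE and transferred to PVDF. Blocked overnight in 5% milk/TBST, primary antibody 2 h, HRP secondary 1 h, ECL detection.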

[34] = system: MDA-MB-231; test: Induction of apoptosis in human MDA-MB-231 cells assessed as increase in Bax protein level at 40 uM after 48 hrs by Western blotting; assay type: functional, cell-based; how it was run: as §7
[35] = system: MDA-MB-231; test: Induction of apoptosis in human MDA-MB-231 cells assessed as decrease in caspase 3 protein level at 40 uM after 48 hrs by Western blotting; assay type: functional, cell-based; how it was run: as §7
[36] = system: MDA-MB-231; test: Induction of apoptosis in human MDA-MB-231 cells assessed as decrease in caspase 7 protein level at 40 uM after 48 hrs by Western blotting; assay type: functional, cell-based; how it was run: as §7
[37] = system: MDA-MB-231; test: Cell cycle arrest in human MDA-MB-231 cells assessed as accumulation at G2/M phase treated at 5 uM for 24 hrs measured after drug washout following 48 hrs growth recovery using propidium iodide staining by flow cytometry; assay type: functional, cell-based
How it was run: (§8)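 Exponentially growing cells exposed 24 h, then held a further 48 h in compound-free medium. Cells trypsinized, pelleted, PBS-washed, permeabilized in 70% ethanol, stained 30 min in the dark at room temperature with PI plus RNase, and analysed by flow cytometry. Phase percentages given after subtracting untreated control. Mean of triplicate experiments.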

[38] = system: MDA-MB-231; test: Cell cycle arrest in human MDA-MB-231 cells assessed as accumulation at G2/M phase treated at 10 uM for 24 hrs measured after drug washout following 48 hrs growth recovery using propidium iodide staining by flow cytometry; assay type: functional, cell-based; how it was run: as §8

T1 sequence (Q00535 whole entry): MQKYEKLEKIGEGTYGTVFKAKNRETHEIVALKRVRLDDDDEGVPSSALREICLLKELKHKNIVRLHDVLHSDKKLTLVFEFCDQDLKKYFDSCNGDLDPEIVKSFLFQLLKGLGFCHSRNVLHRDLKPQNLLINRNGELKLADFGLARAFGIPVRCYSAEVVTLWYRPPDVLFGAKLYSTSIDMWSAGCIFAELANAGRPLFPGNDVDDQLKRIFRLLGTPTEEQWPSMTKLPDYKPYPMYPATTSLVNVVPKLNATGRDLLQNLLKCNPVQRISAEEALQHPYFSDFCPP
T1 sequence (Q15078 99-307 partner limits assumed): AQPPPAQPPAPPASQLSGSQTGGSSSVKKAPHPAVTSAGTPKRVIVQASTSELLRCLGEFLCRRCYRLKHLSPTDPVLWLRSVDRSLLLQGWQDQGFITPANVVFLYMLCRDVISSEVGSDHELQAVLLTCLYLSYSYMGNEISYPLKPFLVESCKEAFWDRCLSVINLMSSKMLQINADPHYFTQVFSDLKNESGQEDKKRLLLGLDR
CDK3/cyclin E (Homo sapiens), sequence (O96020 whole entry, looked up): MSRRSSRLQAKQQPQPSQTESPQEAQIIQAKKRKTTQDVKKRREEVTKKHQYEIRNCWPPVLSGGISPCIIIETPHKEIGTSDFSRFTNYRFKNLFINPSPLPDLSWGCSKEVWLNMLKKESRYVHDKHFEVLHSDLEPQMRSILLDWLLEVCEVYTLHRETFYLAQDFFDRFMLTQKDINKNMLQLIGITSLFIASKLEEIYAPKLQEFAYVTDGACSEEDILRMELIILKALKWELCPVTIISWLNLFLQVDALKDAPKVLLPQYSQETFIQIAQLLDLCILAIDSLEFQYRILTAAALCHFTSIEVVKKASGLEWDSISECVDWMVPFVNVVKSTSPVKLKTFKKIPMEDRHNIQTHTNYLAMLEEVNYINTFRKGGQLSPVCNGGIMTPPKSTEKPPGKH
CDK3/cyclin E (Homo sapiens), sequence (P24864 whole entry, looked up): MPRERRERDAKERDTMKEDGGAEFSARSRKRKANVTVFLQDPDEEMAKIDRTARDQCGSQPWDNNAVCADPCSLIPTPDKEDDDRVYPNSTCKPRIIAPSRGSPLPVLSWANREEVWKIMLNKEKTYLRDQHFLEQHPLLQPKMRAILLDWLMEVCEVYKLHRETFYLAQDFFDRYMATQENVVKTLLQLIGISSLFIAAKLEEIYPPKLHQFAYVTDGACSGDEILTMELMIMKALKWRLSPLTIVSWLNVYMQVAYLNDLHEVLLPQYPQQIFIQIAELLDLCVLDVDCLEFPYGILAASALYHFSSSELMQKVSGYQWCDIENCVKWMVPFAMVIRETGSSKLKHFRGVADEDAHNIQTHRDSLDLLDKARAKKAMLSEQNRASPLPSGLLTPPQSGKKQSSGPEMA
CDK3/cyclin E (Homo sapiens), sequence (Q00526 whole entry, looked up): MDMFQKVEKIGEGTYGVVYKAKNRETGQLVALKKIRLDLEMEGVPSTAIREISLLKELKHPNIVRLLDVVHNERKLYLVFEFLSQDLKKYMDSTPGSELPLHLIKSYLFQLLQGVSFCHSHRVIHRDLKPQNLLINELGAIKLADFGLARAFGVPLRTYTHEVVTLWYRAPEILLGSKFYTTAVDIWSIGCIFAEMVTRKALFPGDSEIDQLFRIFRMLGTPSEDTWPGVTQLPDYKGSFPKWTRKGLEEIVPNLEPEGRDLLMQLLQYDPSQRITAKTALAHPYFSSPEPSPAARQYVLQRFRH
Cyclin-dependent kinase 1/cyclin B1 (Homo sapiens), sequence (P06493 whole entry, looked up): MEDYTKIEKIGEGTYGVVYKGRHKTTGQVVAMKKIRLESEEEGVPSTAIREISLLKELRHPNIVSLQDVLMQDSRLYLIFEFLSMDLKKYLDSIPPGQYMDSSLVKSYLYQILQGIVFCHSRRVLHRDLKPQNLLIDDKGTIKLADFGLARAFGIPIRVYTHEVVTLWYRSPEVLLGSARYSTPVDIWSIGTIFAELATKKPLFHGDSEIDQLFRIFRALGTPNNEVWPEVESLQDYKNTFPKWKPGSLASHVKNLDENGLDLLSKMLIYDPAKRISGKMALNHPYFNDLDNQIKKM
Cyclin-dependent kinase 1/cyclin B1 (Homo sapiens), sequence (P14635 whole entry, looked up): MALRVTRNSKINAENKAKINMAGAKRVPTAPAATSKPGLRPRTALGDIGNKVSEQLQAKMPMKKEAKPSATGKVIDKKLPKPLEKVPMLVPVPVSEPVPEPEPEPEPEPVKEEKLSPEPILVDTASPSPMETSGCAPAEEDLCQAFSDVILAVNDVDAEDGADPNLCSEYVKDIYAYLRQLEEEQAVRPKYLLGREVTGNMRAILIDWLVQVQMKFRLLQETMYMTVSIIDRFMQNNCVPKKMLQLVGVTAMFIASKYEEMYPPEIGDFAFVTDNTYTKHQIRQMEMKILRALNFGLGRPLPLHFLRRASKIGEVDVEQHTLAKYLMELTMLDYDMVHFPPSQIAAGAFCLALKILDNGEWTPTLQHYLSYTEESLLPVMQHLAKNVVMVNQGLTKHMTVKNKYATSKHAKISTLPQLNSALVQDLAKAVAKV

| Structure (SMILES) | IC50 [4] [µM] | IC50 [6] [µM] | inhibition [7] [%] | inhibition [8] [%] | inhibition [9] [%] | inhibition [10] [%] | inhibition [11] [%] | inhibition [12] [%] | viability at 10 µM [18] [%] | Activity [19] [%] | Activity [20] [%] | Activity [21] [%] | further results |
| --- | --- | --- | --- | --- | --- | --- | --- | --- | --- | --- | --- | --- | --- |
| CC(C)[C@H](CO)Nc1nc(Nc2ccc(C(=O)O)c(Cl)c2)c2ncn(C(C)C)c2n1 [PURVALANOL B] | > 100 | > 100 | 22 | 66 | 89 | 97 | 97 | 78 |  |  |  |  | Activity [1]: inactive; Activity [2]: inactive; Activity [3]: inactive; Activity [5]: inactive |
| CC[C@H](CO)Nc1nc(Nc2ccc(C(=O)NCCNS(=O)(=O)c3cccc4c(N(C)C)cccc34)c(Cl)c2)c2ncn(C(C)C)c2n1 | 19.1 | 4.86 | 44 | 57 | 40 | 67 | 76 | 16 | 52.3 | 8.87 | 16.74 | 22.14 | Activity [13]: Active; Activity [14]: Active; Activity [15]: Active; Activity [16]: Active; Activity [17]: Active; Activity [22]: Active; Activity [23]: Active; Activity [24]: Active; Activity [25]: Active; Activity [26]: Active; Activity [27]: Active; Activity [28]: Active; Activity [29]: Active; Activity [30]: Active; Activity [31]: Active |
| CC(=O)O[C@H]1C(=O)[C@@]2(C)[C@H]([C@H](OC(=O)c3ccccc3)[C@]3(O)C[C@H](OC(=O)[C@H](O)[C@@H](NC(=O)c4ccccc4)c4ccccc4)C(C)=C1C3(C)C)[C@]1(OC(C)=O)CO[C@@H]1C[C@@H]2O [PACLITAXEL] |  |  |  |  |  |  |  |  |  |  |  |  | IC50 [32]: > 50 µM |
| CC[C@H](CO)Nc1nc(NCc2ccccc2)c2ncn(C(C)C)c2n1 [SELICICLIB] |  | 54.6 | 19 | 26 |  |  |  |  | 73.1 | 7.13 | 13.2 | 6.56 | Activity [33]: inactive; Activity [34]: inactive; Activity [35]: inactive; Activity [36]: inactive; Activity [37]: inactive; Activity [38]: inactive |
| CN(C)c1cccc2c(S(=O)(=O)NCCN)cccc12 [DANSYL ETHYLENEDIAMINE] | > 100 | > 100 |  |  |  |  |  |  |  |  |  |  |  |
